In ChEMBL document CHEMBL4699573, “Design, Synthesis, and Pharmacological Evaluation of Analogues Derived from the PLEV Tetrapeptide as Protein-Protein Interaction Modulators of Voltage-Gated Sodium Channel 1.6” (J Med Chem, 2020):
Active and inactive are the calls of the source. No cut-off for these calls is given here. Residues, ends and D or L forms follow the SMILES beside them. *: point of attachment. Adamantane1carbonyl = O=C(C12CC3CC(CC(C3)C1)C2)*; Morpholide = C1CN(*)CCO1; Cbz = O=C(OCc1ccccc1)*; NHBn = c1ccc(CN*)cc1; Bz = O=C(c1ccccc1)*; NHCH2CH2OH = OCCN*; X2 = C1O[C@@H]1CO*; OtBu = CC(C)(C)O*; NEt2 = CCN(CC)*; X1 = C#CCO*

Key:
HEK293 [1] = experiment: Modulation of recombinant human FGF141b (1 to 252 residues)-recombinant human Nav1.6 C-terminal tail (1763 to 1976 residues) protein-protein interaction expressed in HEK293 cells assessed as relative luminescence value at 50 uM measured at 2 mins interval for 20 mins by split-luciferase complementation assay relative to control; type: cell-based; conditions: time min 2-20
How it was run: (§1)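 Double-stable HEK293 line expressing CLuc-FGF14 and CD4-Nav1.6-C-tail-NLuc, kept on G418 and puromycin. Cells seeded for 24 h, then given compound for 1 h in serum-free, phenol red-free DMEM/F12 with a final 0.5% DMSO: 50 μM for screening, 0.25–100 μM over eight concentrations for dose-response; n = 4. D-luciferin added and read every 2 min for 20 min at 37 °C. Peak luminescence expressed as percent of per-plate DMSO mean (n = 32). IC50 from four-parameter nonlinear fit. At least 3 experiments.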

[2] = Modulation of recombinant human FGF141b (1 to 252 residues)-recombinant human Nav1.6 C-terminal tail (1763 to 1976 residues) protein-protein interaction expressed in HEK293 cells measured at 2 mins interval for 20 mins by split-luciferase complementation assay; type: cell-based; how it was run: as §1
HEK293 [3] = experiment: Modulation of recombinant human FGF141b (1 to 252 residues)-recombinant human Nav1.6 C-terminal tail (1763 to 1976 residues) protein-protein interaction expressed in HEK293 cells measured at 2 mins interval for 20 mins by split-luciferase complementation assay relative to control; type: cell-based; conditions: filed as modulator, time min 2-20; how it was run: as §1
HEK293 [4] = experiment: Inhibition of full-length Photinus pyralis luciferase transfected in HEK293 cells at 25 uM incubated for 1 hrs by split-luciferase complementation assay; type: cell-based
How it was run: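 HEK293 cells transfected with full-length Photinus pyralis luciferase, then treated 1 h with 25 μM compound (n = 4) or 0.5% DMSO (n = 32). Luminescence read after D-luciferin addition, as in the LCA, normalized to per-plate DMSO controls. One-way ANOVA with Dunnett's test.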

HEK293 [5] = experiment: Cytotoxicity against HEK293 cells assessed as reduction in cell viability measured after 18 hrs by celltiter-blue assay; conditions: human, hek293, 18 h
[6] = target: T1, Fibroblast growth factor 14 (Homo sapiens, UniProt Q92915); experiment: Binding affinity to human recombinant FGF14 expressed in Escherichia coli BL21 assessed as dissociation constant by SPR analysis
T1 sequence (Q92915 whole entry): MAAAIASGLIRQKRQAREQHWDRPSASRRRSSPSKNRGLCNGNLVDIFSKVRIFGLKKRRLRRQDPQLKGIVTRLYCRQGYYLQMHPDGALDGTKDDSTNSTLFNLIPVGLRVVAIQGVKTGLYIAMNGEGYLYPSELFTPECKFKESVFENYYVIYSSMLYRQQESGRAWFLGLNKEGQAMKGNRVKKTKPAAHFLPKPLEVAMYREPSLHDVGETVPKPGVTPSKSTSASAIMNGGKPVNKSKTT
How it was run: (§2)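 Biacore T100 runs with FGF14 (17,896 RU) or Nav1.6 C-tail (6,800 RU) amine-coupled on CM5 at pH 5.5. Compounds at 0.195–200 μM in PBS, 0.005% Tween-20, 2% DMSO; 50 μL/min at 25 °C. 120 s association, 150 s dissociation, DMSO calibration, blank subtraction. Rates from a Langmuir 1:1 fit; KD averages the kinetic and steady-state values. At least duplicate experiments.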

[7] = target: T2, Sodium channel protein type 8 subunit alpha (Homo sapiens, UniProt Q9UQD0); experiment: Binding affinity to human recombinant Nav1.6 C-terminal domain expressed in Escherichia coli BL21 assessed as dissociation constant by SPR analysis; how it was run: as §2
Target sequence in this assay (Q9UQD0 whole entry, the tested form may be a part): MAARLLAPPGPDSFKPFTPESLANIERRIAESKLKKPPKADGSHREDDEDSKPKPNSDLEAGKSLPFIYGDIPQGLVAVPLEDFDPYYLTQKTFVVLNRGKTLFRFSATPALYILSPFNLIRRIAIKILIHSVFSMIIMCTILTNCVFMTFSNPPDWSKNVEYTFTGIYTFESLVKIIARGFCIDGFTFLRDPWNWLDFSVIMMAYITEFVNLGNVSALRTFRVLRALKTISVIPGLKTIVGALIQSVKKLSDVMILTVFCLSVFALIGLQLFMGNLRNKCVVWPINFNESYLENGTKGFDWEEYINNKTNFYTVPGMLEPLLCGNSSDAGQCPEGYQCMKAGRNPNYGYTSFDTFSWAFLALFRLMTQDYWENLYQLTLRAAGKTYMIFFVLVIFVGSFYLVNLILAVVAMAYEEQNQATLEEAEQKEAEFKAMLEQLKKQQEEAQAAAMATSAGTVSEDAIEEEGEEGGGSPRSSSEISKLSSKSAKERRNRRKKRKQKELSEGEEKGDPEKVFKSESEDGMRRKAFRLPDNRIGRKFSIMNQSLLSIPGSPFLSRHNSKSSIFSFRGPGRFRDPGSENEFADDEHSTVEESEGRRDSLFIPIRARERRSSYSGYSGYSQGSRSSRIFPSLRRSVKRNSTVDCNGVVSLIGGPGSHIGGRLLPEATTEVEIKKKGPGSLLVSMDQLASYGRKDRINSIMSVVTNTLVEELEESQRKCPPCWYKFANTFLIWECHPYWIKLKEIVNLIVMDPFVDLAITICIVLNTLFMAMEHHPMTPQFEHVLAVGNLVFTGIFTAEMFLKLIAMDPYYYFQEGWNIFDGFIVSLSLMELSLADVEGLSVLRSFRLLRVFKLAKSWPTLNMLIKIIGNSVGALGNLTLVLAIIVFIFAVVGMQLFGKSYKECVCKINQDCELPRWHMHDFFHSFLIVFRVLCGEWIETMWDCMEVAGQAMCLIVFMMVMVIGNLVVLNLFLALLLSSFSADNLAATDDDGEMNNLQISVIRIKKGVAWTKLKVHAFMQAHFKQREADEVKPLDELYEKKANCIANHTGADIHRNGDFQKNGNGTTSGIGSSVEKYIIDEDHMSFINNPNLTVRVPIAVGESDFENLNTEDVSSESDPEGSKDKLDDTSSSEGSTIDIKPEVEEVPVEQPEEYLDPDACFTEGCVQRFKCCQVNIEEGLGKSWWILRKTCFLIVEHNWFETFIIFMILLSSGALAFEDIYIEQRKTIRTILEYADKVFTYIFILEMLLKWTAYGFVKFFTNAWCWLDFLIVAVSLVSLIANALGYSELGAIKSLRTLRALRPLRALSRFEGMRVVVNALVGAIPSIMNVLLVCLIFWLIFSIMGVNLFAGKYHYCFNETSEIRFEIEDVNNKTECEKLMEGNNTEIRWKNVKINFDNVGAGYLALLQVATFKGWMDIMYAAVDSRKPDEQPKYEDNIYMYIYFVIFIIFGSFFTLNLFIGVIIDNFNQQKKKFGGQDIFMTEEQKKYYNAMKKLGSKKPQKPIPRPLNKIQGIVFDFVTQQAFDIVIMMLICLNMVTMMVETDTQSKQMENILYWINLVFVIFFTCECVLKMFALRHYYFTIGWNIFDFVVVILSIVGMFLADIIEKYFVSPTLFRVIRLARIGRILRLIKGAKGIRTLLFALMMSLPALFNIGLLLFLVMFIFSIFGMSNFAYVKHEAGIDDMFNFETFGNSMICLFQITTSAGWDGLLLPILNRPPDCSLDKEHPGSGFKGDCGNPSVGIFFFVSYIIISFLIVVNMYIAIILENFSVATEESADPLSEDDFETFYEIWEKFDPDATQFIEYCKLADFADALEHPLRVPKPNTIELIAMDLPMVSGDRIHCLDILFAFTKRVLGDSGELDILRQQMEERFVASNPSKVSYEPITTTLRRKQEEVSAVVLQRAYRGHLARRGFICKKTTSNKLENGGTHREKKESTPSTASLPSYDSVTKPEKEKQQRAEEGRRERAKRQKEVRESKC

[8] = target: T3, Fibroblast growth factor 14 (Homo sapiens) (UniProt Q92915); experiment: Binding affinity to human recombinant FGF14 expressed in Escherichia coli BL21 assessed as association rate constant by SPR analysis; conditions: filed as modulator; how it was run: as §2
T3 sequence (whole entry): T1 sequence (Q92915 whole entry)

[9] = target: T3, Fibroblast growth factor 14 (Homo sapiens); experiment: Binding affinity to human recombinant FGF14 expressed in Escherichia coli BL21 assessed as dissociation rate constant by SPR analysis; conditions: filed as modulator; how it was run: as §2
[10] = target: T2, Sodium channel protein type 8 subunit alpha; experiment: Binding affinity to human recombinant Nav1.6 C-terminal domain expressed in Escherichia coli BL21 assessed as association rate constant by SPR analysis; conditions: filed as modulator; how it was run: as §2
Target sequence in this assay (Q9UQD0 whole entry, looked up, the tested form may be a part): as the sequence (Q9UQD0 whole entry, the tested form may be a part) above

[11] = target: T2, Sodium channel protein type 8 subunit alpha; experiment: Binding affinity to human recombinant Nav1.6 C-terminal domain expressed in Escherichia coli BL21 assessed as dissociation rate constant by SPR analysis; conditions: filed as modulator; how it was run: as §2
Target sequence in this assay (Q9UQD0 whole entry, looked up, the tested form may be a part): as the sequence (Q9UQD0 whole entry, the tested form may be a part) above

[12] = target: T3, Fibroblast growth factor 14 (Homo sapiens); experiment: Binding affinity to human recombinant FGF14 expressed in Escherichia coli BL21 assessed as assessed as induction of protein denaturation by measuring change in melting temperature at 50 uM by fluorescent dye based thermal shift assay; conditions: filed as modulator
[13] = target: T2, Sodium channel protein type 8 subunit alpha; experiment: Binding affinity to human recombinant Nav1.6 C-terminal domain expressed in Escherichia coli BL21 assessed as assessed as induction of protein denaturation by measuring change in melting temperature at 10 uM by fluorescent dye based thermal shift assay; conditions: filed as modulator, dose 50.0 µM
Target sequence in this assay (Q9UQD0 whole entry, looked up, the tested form may be a part): as the sequence (Q9UQD0 whole entry, the tested form may be a part) above

Compound | Activity (HEK293 [1]) | IC50 [2] | Efficacy (HEK293 [3]) | inhibition (HEK293 [4]) | Activity (HEK293 [5]) | further results
COC(=O)[C@@H](NC(=O)[C@H](CCC(=O)OC(C)(C)C)NC(=O)[C@H](CC(C)C)NC(=O)[C@@H]1CCCN1C(C)=O)C(C)C (Ac-PLE(OtBu)V-OMe) | 95% |  |  |  |  | 
CC(=O)N1CCC[C@H]1C(=O)N[C@@H](CC(C)C)C(=O)N[C@@H](CCC(=O)O)C(=O)N[C@H](C(N)=O)C(C)C (Ac-PLEV-NH2) | 79.4% |  |  |  |  | 
CC(C)C[C@H](NC(=O)[C@@H]1CCCN1C(=O)C12CC3CC(CC(C3)C1)C2)C(=O)N[C@@H](CCC(=O)OC(C)(C)C)C(=O)N[C@H](C(N)=O)C(C)C (Adamantane1carbonyl-PLE(OtBu)V-NH2) | 68.7% | 49 µM | 82.1% | inactive | Non-Toxic | 
CCOC(=O)[C@@H](NC(=O)[C@H](CCC(=O)OC(C)(C)C)NC(=O)[C@H](CC(C)C)NC(=O)[C@@H]1CCCN1C(=O)C12CC3CC(CC(C3)C1)C2)C(C)C (Adamantane1carbonyl-PLE(OtBu)V-OEt) |  | 13.3 µM | 82.3% |  |  | Kd [6]: 9.47 µM; Kd [7]: 67.3 µM; K [8]: 2.17 10^2/M/s; K [9]: 2.05 10^-2/s; K [10]: 2.64 10^3/M/s; K [11]: 1.22 10^-2/s
C#CCOC(=O)[C@@H](NC(=O)[C@H](CCC(=O)OC(C)(C)C)NC(=O)[C@H](CC(C)C)NC(=O)[C@@H]1CCCN1C(=O)C12CC3CC(CC(C3)C1)C2)C(C)C (Adamantane1carbonyl-PLE(OtBu)V-X1) |  | 13.8 µM | 96.6% | inactive | Non-Toxic | Activity (HEK293 [1]; filed as modulator): 5.1%; ΔTm [12]: -1.85 °C; ΔTm [13]: -0.15 °C; Kd [6]: 14.7 µM; Kd [7]: > 200 µM; K [8]: 2.58 10^4/M/s; K [10]: 1.26 10^5/M/s; K [11]: 1.45 10^-3/s
CC(C)C[C@H](NC(=O)[C@@H]1CCCN1C(=O)C12CC3CC(CC(C3)C1)C2)C(=O)N[C@@H](CCC(=O)OC(C)(C)C)C(=O)N[C@H](C(=O)OC[C@@H]1CO1)C(C)C (Adamantane1carbonyl-PLE(OtBu)V-X2) |  | 25.1 µM | 91.4% | inactive | Non-Toxic | Activity (HEK293 [1]; filed as modulator): 13.1%
CC(C)C[C@H](NC(=O)[C@@H]1CCCN1C(=O)c1ccccc1)C(=O)N[C@@H](CCC(=O)OC(C)(C)C)C(=O)N[C@H](C(N)=O)C(C)C (Bz-PLE(OtBu)V-NH2) | 105% |  |  |  |  | 
CC(C)C[C@H](NC(=O)[C@@H]1CCCN1C(=O)OCc1ccccc1)C(=O)N[C@@H](CCC(=O)OC(C)(C)C)C(=O)N[C@H](C(=O)N1CCOCC1)C(C)C (Cbz-PLE(OtBu)V-Morpholide) | 72% |  |  |  |  | 
CCN(CC)C(=O)[C@@H](NC(=O)[C@H](CCC(=O)OC(C)(C)C)NC(=O)[C@H](CC(C)C)NC(=O)[C@@H]1CCCN1C(=O)OCc1ccccc1)C(C)C (Cbz-PLE(OtBu)V-NEt2) | 92.3% |  |  |  |  | 
CC(C)C[C@H](NC(=O)[C@@H]1CCCN1C(=O)OCc1ccccc1)C(=O)N[C@@H](CCC(=O)OC(C)(C)C)C(=O)N[C@H](C(N)=O)C(C)C (Cbz-PLE(OtBu)V-NH2) | 112% |  |  |  |  | 
CC(C)C[C@H](NC(=O)[C@@H]1CCCN1C(=O)OCc1ccccc1)C(=O)N[C@@H](CCC(=O)OC(C)(C)C)C(=O)N[C@H](C(=O)NCc1ccccc1)C(C)C (Cbz-PLE(OtBu)V-NHBn) | 134% |  |  | inactive | Non-Toxic | 
CC(C)C[C@H](NC(=O)[C@@H]1CCCN1C(=O)OCc1ccccc1)C(=O)N[C@@H](CCC(=O)OC(C)(C)C)C(=O)N[C@H](C(=O)NCCO)C(C)C (Cbz-PLE(OtBu)V-NHCH2CH2OH) | 118% |  |  |  |  | 
CNC(=O)[C@@H](NC(=O)[C@H](CCC(=O)OC(C)(C)C)NC(=O)[C@H](CC(C)C)NC(=O)[C@@H]1CCCN1C(=O)OCc1ccccc1)C(C)C (Cbz-PLE(OtBu)V-NHMe) | 103% |  |  |  |  | 
